# Compounds with a hit are over-represented: about 2.9% of the library has one in this group of screens.
# Runt-SMMHC FRET = inhibitors of RUNX1 Runt–CBFb-SMMHC binding, primary screen, biochemical, FRET, Cerulean-Runt, Venus-CBFb-SMMHC, uHTS | Cerulean-Runt/Venus-CBFb-SMMHC FRET ratio 530/480, 1 h | AID 1434, 2008 | 220,000 compounds, 0.74% hits | Runt-related transcription factor 1 (Homo sapiens) + Core-binding factor subunit beta … | inhibition, % at 20 µM;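 active = mean inhibition across duplicate retests at 20 µM reaching about 50%, limit read from the data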;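 also: 0% = DMSO wells and 100% = wells with excess untagged CBFb-SMMHC; inhibitors lower the FRET ratio by blocking Runt binding to CBFb-SMMHC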
# M18AAP inhibitor = PfM18AAP inhibitors, malaria aminopeptidase, primary screen, biochemical, QFRET, recombinant enzyme | M18 aspartyl aminopeptidase (Plasmodium falciparum 3D7) | H-Glu-NHMec fluorogenic cleavage | 290,000 compounds, 1.2% hits | inhibition, % at 7.35 µM | AID 1822, 2009;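 active = inhibition above the campaign mean inhibition over all tested compounds plus 3 SD, cut at about 28% in these data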;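 also: 0% = plate median of test compound wells and 100% = 2 mM ZnCl2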
# RBBP9 inh = human RBBP9 inhibitors, primary screen, biochemical, fluorescence polarization, FP-Rh probe, HTS. 220,000 compounds, 0.2% hits. recombinant RBBP9. Serine hydrolase RBBP9 (Homo sapiens), O75884. inhibition, % at 7.94 µM;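 active = inhibition above the campaign mean of all tested compounds plus 3 SD, cut at about 14% in these data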;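 also: plate controls were DMSO wells with RBBP9 for no effect and wells lacking RBBP9 protein for full effect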
#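 Measured by: FP readout at 525/598 nm; material: recombinant human RBBP9; also added: Serine-hydrolase probe FP-Rh, 375 nM pre-mixing; medium: Tris buffer pH 8.0, NaCl, Pluronic; replication: one well per compound; doses: one concentration, 7.94 µM nominal, 0.794% DMSO; timing: preincubation 30 min plus labeling 45 min at 25 °C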
# Hck-Nef inh = inhibitors of Nef-activated human Hck kinase, primary screen, biochemical, Z-Lyte FRET, 384-well, Hck-YEEI; Tyrosine-protein kinase HCK (Homo sapiens), P08631; Recombinant Hck-YEEI plus Nef, Z-Lyte FRET kinase assay; inhibition, % at 20 µM; 220,000 compounds, 0.68% hits;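 active = Hck-Nef kinase inhibition above about 50%, limit read from the data; inactive = inhibition below that limit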;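 also: 0% = DMSO with Hck plus Nef and 100% = Hck alone without Nef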
# Target sequence (P08631 whole entry, looked up): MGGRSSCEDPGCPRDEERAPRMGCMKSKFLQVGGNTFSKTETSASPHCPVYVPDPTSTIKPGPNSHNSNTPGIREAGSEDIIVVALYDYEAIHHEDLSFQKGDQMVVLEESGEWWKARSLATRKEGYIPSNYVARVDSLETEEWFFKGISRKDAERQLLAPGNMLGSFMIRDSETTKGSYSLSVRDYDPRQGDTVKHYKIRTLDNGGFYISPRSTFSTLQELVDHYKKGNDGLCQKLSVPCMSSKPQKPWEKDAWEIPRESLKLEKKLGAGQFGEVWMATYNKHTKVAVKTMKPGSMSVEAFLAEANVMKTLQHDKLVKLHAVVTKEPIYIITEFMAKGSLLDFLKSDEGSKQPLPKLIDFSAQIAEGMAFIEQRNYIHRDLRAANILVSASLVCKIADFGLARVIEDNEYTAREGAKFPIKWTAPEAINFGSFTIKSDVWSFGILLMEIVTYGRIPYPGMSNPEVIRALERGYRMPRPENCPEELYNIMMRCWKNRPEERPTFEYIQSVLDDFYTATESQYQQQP
# RanGTP-Imp inh = inhibitors of RanGTP-importin-beta interaction, primary screen, biochemical, FRET, CFP-Ran, YFP-importin-beta, homogeneous; Ran GTPase (GTP-bound) - importin-beta complex; cell-free CFP-Ran/YFP-importin-beta FRET ratio; inhibition, % (no concentration beside the values); 300,000 compounds, 1.1% hits; AID 2216, 2009;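 active = more than half of the replicate wells show a fall in the fluorescence ratio signal beyond about 16%, limit read from the data, passing the limit was not always enough; inconclusive = exactly half of the replicate wells pass the set limit; inactive = fewer than half of replicates pass the limit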;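 also: 0% = DMSO wells and 100% = Ran loaded with GDP instead of GTP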
# Runt-CBFb FRET = inhibitors of RUNX1 Runt–CBFb binding, primary screen, biochemical, FRET, Cerulean-Runt, Venus-CBFb, uHTS | inhibition, % at 20 µM | AID 1496, 2009 | Cerulean-Runt/Venus-CBFb FRET ratio 530/480, 1 h | 220,000 compounds, 0.46% hits;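 active = inhibition over about 50% at 20 µM in the single-dose screen, limit read from the data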;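 also: 0% = DMSO wells and 100% = excess unlabeled CBFb competitor control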
#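 Doses: 20 µM compound in 1% DMSO | Material: Cerulean-labeled Runt domain protein | Amount: Each fluorescent fusion protein 100 nM | Schedule: Two 1 h room-temperature incubations shielded from light | Measured by: FRET fluorescence | Evaluation: Loss of energy transfer signal | Controls: Unlabeled CBFb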
# An asterisk follows results filed as active; ? = inconclusive; / = no result shown; + = active, no number.
SMILES,Runt-SMMHC FRET,M18AAP inhibitor,RBBP9 inh,Hck-Nef inh,RanGTP-Imp inh,Runt-CBFb FRET
CCN1CCN(C2=C(NS(=O)(=O)c3ccccc3)C(=O)c3ccccc3C2=O)CC1,/,30*,/,/,2,/
COc1ccc(C(c2sc3ncnn3c2O)N2CC(C)OC(C)C2)cc1OC (stereo unspecified),-2,3,-3,0,5,-1
CCCCCOc1ccc(C2NC(=O)NC2=O)cc1 (stereo unspecified),4,-5,-1,16,3,2
CCCCn1nnnc1NCc1ccc(N(CC)CC)cc1,2,31*,-5,0,-2,2
N#Cc1c(NC(=O)c2ccccc2Cl)n(Cc2ccccc2)c2nc3ccccc3nc12,111*,19,-3,22,/,49
C=CCn1c(=N)c(C(=O)NCCCOC)cc2c(=O)n3ccccc3nc21,82*,3,-3,+,175*,9
CCC(=O)Nc1ccc(NC(=O)c2cccc3ccccc23)cc1,/,-1,/,/,4,/
Cc1ccc2nc(NCCO)nc(-c3ccccc3)c2c1,42,-4,-10,10,29*,32
Cc1cc(=O)oc2c3c4c(cc12)OCCN4CCC3,/,6,-6,72*,143*,4
CC(C)c1ccc(OCC(=O)Nc2ccc3oc(=O)ccc3c2)cc1,/,3,/,/,-6,/
O=C(c1ccccc1)N1CCN(CC2CC=CCC2)CC1 (stereo unspecified),-2,32*,1,-2,0,-1
O=C1CC(C(=O)N(c2ccccc2)C(C(=O)NC2CCCC2)c2ccncc2)CS1 (stereo unspecified),-5,-5,-3,1,/,-1
CC1CN(C(=O)CN(C)S(=O)(=O)c2ccc3ccccc3c2)CC(C)O1 (stereo unspecified),/,1,/,/,4,/
Cn1cc(C(=O)Nc2ccc(F)c(Cl)c2)cn1,4,-14,-9,-2,-3,0
Cc1cc(C)cc(C(=O)NC(CC(N)=O)c2ccc(NC3CCCC3)c([N+](=O)[O-])c2)c1 (stereo unspecified),/,-6,/,/,-1,/
Cc1ccc(C2C3CSCC=C3C(C#N)=C(N)C2(C#N)C#N)cc1 (stereo unspecified),-23,9,-3,-6,16*,-5
CCN(CC)CCCNc1nc2cc(OC)c(OC)cc2c2nc(-c3ccccc3)nn12,1,-9,-9,-3,50*,1
O=C(COC(=O)c1ccc2c(c1)C(=O)N(Cc1ccco1)C2=O)NCC(F)(F)F,/,-8,/,/,?,/
CCCCNC(=O)CCC(=O)Nc1ccc2nc(N3CCCCC3)cc(C)c2c1,4,5,-3,69*,4,0
CC(C)(C)c1ccc(C(=O)NC(=S)N2CCCC2)cc1,/,11,/,/,6,/
COc1cc(C(=O)Nc2sc3c(c2C#N)CCN(C(C)=O)C3)cc(OC)c1OC,79*,-9,-4,20,38*,29
O=C(COC(=O)c1cccs1)NCc1ccco1,3,/,/,/,-2,-1
CCCCn1c(=NC(C)=O)c(C#N)cc2c(=O)n3cccc(C)c3nc21,/,/,/,/,85*,/
CCN(Cc1cc(=O)oc2cc(C)ccc12)c1ccccc1,/,-2,/,/,-2,/
Cn1c(=O)c2c(ncn2CC(=O)Nc2nccs2)n(C)c1=O,-4,5,-2,1,-3,0
SMILES,Runt-SMMHC FRET,M18AAP inhibitor,RBBP9 inh,Hck-Nef inh,RanGTP-Imp inh,Runt-CBFb FRET
O=C(/C=C/c1ccco1)NC(=S)Nc1ccccc1N1CCCC1,36,11,-1,21,-12,25
O=c1[nH]c(Nc2ccccc2Cl)cc2ccccc12,/,/,/,/,39*,/
O=C(NCc1ccccc1Cl)C1CCCN(S(=O)(=O)c2cccc3nonc23)C1 (stereo unspecified),/,2,/,/,1,/
CCCCn1nc(NC(=O)CCC)c2cc3cc(OC)ccc3nc21,/,3,/,/,71*,/
OCCc1c[nH]c2cc(F)ccc12,/,-4,/,/,-2,/
CCOC(=O)C1CCN(C(=O)c2cc3c(=O)n4ccccc4nc3n2C)CC1,51*,-5,-1,13,?,22
O=C1c2ccccc2NC(c2ccc(O)cc2)N1/N=C/c1ccc(O)cc1 (stereo unspecified),1,-6,-5,0,4,0
O=C(CSCc1ccccc1Br)NNC(=S)NCc1ccco1,/,29*,/,/,-1,/
CN(NC1OC(=O)c2ccccc21)c1ccc(Cl)cc1[N+](=O)[O-] (stereo unspecified),-5,-5,10,7,-7,-2
CC(C(=O)O)N1C(=O)C2C3CC(C2C1=O)C1C(c2ccccc2)c2sc(=O)[nH]c2SC31 (stereo unspecified),12,22,-8,0,74*,18
CN1CCN(c2cc(-c3ccccc3)nc3cc(-c4ccc(F)cc4)nn23)CC1,3,-2,-9,7,0,-6
Cn1c(C(=O)O)cc2c(=O)n3ccccc3nc21,78*,4,-14,25,8,43
O=C(NNc1c2ccccc2nc2ccccc12)c1ccccc1O,48,-5,-2,58*,/,14
COc1ccc(C(=O)NC2CCSc3ccccc32)cc1F (stereo unspecified),/,-2,/,/,-9,/
CCN(CC)CCN1C(=O)C(O)=C(C(=O)c2ccco2)C1c1ccccn1 (stereo unspecified),10,-10,-11,0,59*,9
O=C(COC(=O)c1ccc(NS(=O)(=O)c2cccs2)cc1)NCc1ccco1,-7,18,-4,57*,6,7
Cc1cc(/C=C2\SC(=S)N(Cc3ccco3)C2=O)c(C)n1-c1ccccc1,-106,6,5,1,21*,-19
Cc1c(N=Nc2ccc(O)cc2)c(=O)n(-c2ccccc2)n1C,-2,13,-10,-17,1,1
COc1ccc(C(=O)NN=C2CCCC2)cc1,/,-1,/,/,28*,/
CC(C)(O)C(=O)NNC(=S)NCc1ccco1,0,42*,0,12,2,1
